{"source": "ChEMBL document CHEMBL3861960", "about": "“Leoligin, the Major Lignan from Edelweiss (Leontopodium nivale subsp. alpinum), Promotes Cholesterol Efflux from THP-1 Macrophages” (J Nat Prod, 2016)", "key": {"THP-1 [1]": {"test_system": "THP-1", "assay": "Effect on BHLHA15 protein expression in human THP1 cells at 10 uM after 24 hrs by proteome analysis relative to control", "format": "functional", "outline": "(§1)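 PMA-differentiated THP-1 macrophages given 10 μM compound or DMSO for 24 h, then lysed in TRIzol. Proteins reduced with DTT, alkylated with iodoacetamide, digested with trypsin (1:50 w/w) for 16 h at 30 °C. Biological replicates pooled, analysed by LC-MS/MS on an Orbitrap Velos Pro with a 4 h gradient, FDR ≤0.05. Only unique peptides used; log2 peptide ratios averaged per protein and tested by one-sample t test versus vehicle.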"}, "THP-1 [2]": {"test_system": "THP-1", "assay": "Effect on TUSC2 protein expression in human THP1 cells at 10 uM after 24 hrs by proteome analysis relative to control", "format": "functional", "outline": "as §1"}, "THP-1 [3]": {"test_system": "THP-1", "assay": "Effect on MAGEBS protein expression in human THP1 cells at 10 uM after 24 hrs by proteome analysis relative to control", "format": "functional", "outline": "as §1"}, "THP-1 [4]": {"test_system": "THP-1", "assay": "Induction of 1% human plasma-mediated cholesterol efflux from [3H]-cholesterol labeled human THP1 cells at 10 uM preincubated for 24 hrs followed by 1% human plasma addition measured after 6 hrs by scintillation counting method", "format": "functional", "outline": "(§2)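 Differentiated THP-1 macrophages loaded with [3H]-cholesterol for 24 h in the presence of compound, or pioglitazone 10 μM as positive control. Medium then replaced with serum-free RPMI containing compound, with or without acceptor (10 μg/mL apo A1 or 1% human plasma from fasted volunteers), for 6 h. Efflux % = extracellular/total cpm with acceptor minus without acceptor, ×100, by scintillation counting. Three independent experiments.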"}, "THP-1 [5]": {"test_system": "THP-1", "assay": "Effect on GOLGA5 protein expression in human THP1 cells at 10 uM after 24 hrs by proteome analysis relative to control", "format": "functional", "outline": "as §1"}, "[6]": {"assay": "Upregulation of ABCA1 mRNA expression in human THP1 cells at 10 uM after 24 hrs by qPCR method relative to control", "format": "functional, cell-based", "settings": "THP-1", "outline": "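THP-1 macrophages treated for 24 h with 10 μM compound, 10 μM pioglitazone or DMSO. Total RNA extracted and converted to cDNA; ABCA1 or ABCG1 measured by SYBR Green qPCR and expressed relative to 18S. Mean ± SD of four independent experiments; one-way ANOVA with Bonferroni test against DMSO.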"}, "THP-1 [7]": {"test_system": "THP-1", "assay": "Effect on NBEA protein expression in human THP1 cells at 10 uM after 24 hrs by proteome analysis relative to control", "format": "functional", "outline": "as §1"}, "THP-1 [8]": {"test_system": "THP-1", "assay": "Effect on ATP13A3 protein expression in human THP1 cells at 10 uM after 24 hrs by proteome analysis relative to control", "format": "functional", "outline": "as §1"}, "THP-1 [9]": {"test_system": "THP-1", "assay": "Effect on ART4 protein expression in human THP1 cells at 10 uM after 24 hrs by proteome analysis relative to control", "format": "functional", "outline": "as §1"}, "[10]": {"assay": "Cytotoxicity against human THP1 cells assessed as decrease in cell viability at 1 to 20 uM after 24 hrs by resazurin assay", "format": "toxicity, cell-based", "settings": "thp-1, 24 h", "outline": "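THP-1 cells kept in RPMI-1640 with 10% heat-inactivated FBS, penicillin/streptomycin and 2 mM L-glutamine, then differentiated to macrophages with 200 nM PMA for 72 h. Exposed to compound for 24 h. Viability read by resazurin conversion as fluorescence (ex 535 nm, em 580 nm). Digitonin 50 μg/mL served as cytotoxic control. Mean ± SD of four independent experiments; one-way ANOVA with Bonferroni test against DMSO.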"}, "THP-1 [11]": {"test_system": "THP-1", "assay": "Effect on CYP1B1 protein expression in human THP1 cells at 10 uM after 24 hrs by proteome analysis relative to control", "format": "functional", "outline": "as §1"}, "THP-1 [12]": {"test_system": "THP-1", "assay": "Effect on COMMD1 protein expression in human THP1 cells at 10 uM after 24 hrs by proteome analysis relative to control", "format": "functional", "outline": "as §1"}, "THP-1 [13]": {"test_system": "THP-1", "assay": "Effect on OR1M1 protein expression in human THP1 cells at 10 uM after 24 hrs by proteome analysis relative to control", "format": "functional", "outline": "as §1"}, "THP-1 [14]": {"test_system": "THP-1", "assay": "Induction of apo-A1-mediated cholesterol efflux from [3H]-cholesterol labeled human THP1 cells preincubated for 24 hrs followed by apo A1 addition measured after 6 hrs by scintillation counting method", "format": "functional, cell-based", "outline": "as §2"}, "THP-1 [15]": {"test_system": "THP-1", "assay": "Effect on PAIP2 protein expression in human THP1 cells at 10 uM after 24 hrs by proteome analysis relative to control", "format": "functional", "outline": "as §1"}, "THP-1 [16]": {"test_system": "THP-1", "assay": "Suppression of ABCA1 mRNA degradation in human THP1 cells at 10 uM in presence of de novo gene transcription inhibitor actinomycin D at 2 hrs by qPCR method", "format": "functional, cell-based", "outline": "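Differentiated THP-1 macrophages treated with 10 μM compound or DMSO for 24 h, then given 5 μg/mL actinomycin D and lysed at set time points. Total RNA extracted and reverse-transcribed; ABCA1 mRNA measured by SYBR Green qPCR normalised to 18S. Four independent experiments.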"}, "THP-1 [17]": {"test_system": "THP-1", "assay": "Effect on P4HTM protein expression in human THP1 cells at 10 uM after 24 hrs by proteome analysis relative to control", "format": "functional", "outline": "as §1"}, "THP-1 [18]": {"test_system": "THP-1", "assay": "Effect on SMO protein expression in human THP1 cells at 10 uM after 24 hrs by proteome analysis relative to control", "format": "functional", "outline": "as §1"}, "THP-1 [19]": {"test_system": "THP-1", "assay": "Effect on MYL12B protein expression in human THP1 cells at 10 uM after 24 hrs by proteome analysis relative to control", "format": "functional", "outline": "as §1"}, "THP-1 [20]": {"test_system": "THP-1", "assay": "Effect on MCM9 protein expression in human THP1 cells at 10 uM after 24 hrs by proteome analysis relative to control", "format": "functional", "outline": "as §1"}, "THP-1 [21]": {"test_system": "THP-1", "assay": "Effect on DYNLL2 protein expression in human THP1 cells at 10 uM after 24 hrs by proteome analysis relative to control", "format": "functional", "outline": "as §1"}, "[22]": {"assay": "Upregulation of ABCA1 protein expression in human THP1 cells at 10 uM after 24 hrs by Western blot method", "format": "functional, cell-based", "settings": "THP-1", "outline": "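THP-1 macrophages treated for 24 h with 10 μM compound, 10 μM pioglitazone or DMSO, then lysed in NP40 buffer (150 mM NaCl, 50 mM HEPES pH 7.4, 1% NP40) with protease and phosphatase inhibitors. 20 μg protein separated by SDS-PAGE and immunoblotted for ABCA1 with β-actin, ECL detection. Densitometry from four independent experiments.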"}, "THP-1 [23]": {"test_system": "THP-1", "assay": "Effect on LAMP1 protein expression in human THP1 cells at 10 uM after 24 hrs by proteome analysis relative to control", "format": "functional", "outline": "as §1"}, "THP-1 [24]": {"test_system": "THP-1", "assay": "Effect on TUBA1A protein expression in human THP1 cells at 10 uM after 24 hrs by proteome analysis relative to control", "format": "functional", "outline": "as §1"}, "THP-1 [25]": {"test_system": "THP-1", "assay": "Effect on TARBP1 protein expression in human THP1 cells at 10 uM after 24 hrs by proteome analysis relative to control", "format": "functional", "outline": "as §1"}}, "note": "Calls of active or inactive are those of the source. The calls are words filed in the database; no cut-off is given here.", "data": [{"smiles": "C/C=C(/C)C(=O)OC[C@H]1[C@@H](Cc2ccc(OC)c(OC)c2)CO[C@@H]1c1ccc(OC)c(OC)c1", "values": [{"measurement": "fold change (FC)", "setting": "THP-1 [1]", "result": 0.7}, {"measurement": "fold change (FC)", "setting": "THP-1 [2]", "result": 1.5}, {"measurement": "fold change (FC)", "setting": "THP-1 [3]", "result": 0.4}, {"measurement": "Activity", "setting": "THP-1 [4]", "result": "Active"}, {"measurement": "fold change (FC)", "setting": "THP-1 [5]", "result": 2.3}, {"measurement": "fold change (FC)", "setting": "[6]", "result": 2.4}, {"measurement": "fold change (FC)", "setting": "THP-1 [7]", "result": 1.6}, {"measurement": "fold change (FC)", "setting": "THP-1 [8]", "result": 1.7}, {"measurement": "fold change (FC)", "setting": "THP-1 [9]", "result": 1.6}, {"measurement": "Activity", "setting": "[10]", "result": "Non-Toxic"}, {"measurement": "fold change (FC)", "setting": "THP-1 [11]", "result": 1.6}, {"measurement": "fold change (FC)", "setting": "THP-1 [12]", "result": 1.5}, {"measurement": "fold change (FC)", "setting": "THP-1 [13]", "result": 2}, {"measurement": "Activity", "setting": "THP-1 [14]", "result": "Dose-dependent effect"}, {"measurement": "fold change (FC)", "setting": "THP-1 [15]", "result": 1.7}, {"measurement": "Activity", "setting": "THP-1 [16]", "result": "Active"}, {"measurement": "fold change (FC)", "setting": "THP-1 [17]", "result": 0.6}, {"measurement": "fold change (FC)", "setting": "THP-1 [18]", "result": 2.1}, {"measurement": "fold change (FC)", "setting": "THP-1 [19]", "result": 2}, {"measurement": "fold change (FC)", "setting": "THP-1 [20]", "result": 1.9}, {"measurement": "fold change (FC)", "setting": "THP-1 [21]", "result": 1.7}, {"measurement": "Activity", "setting": "[22]", "result": "Active"}, {"measurement": "fold change (FC)", "setting": "THP-1 [23]", "result": 1.8}, {"measurement": "fold change (FC)", "setting": "THP-1 [24]", "result": 1.5}, {"measurement": "fold change (FC)", "setting": "THP-1 [25]", "result": 0.6}]}]}
